# SKKanGAS inh – blocks kanamycin growth of S. pyogenes SKKanGAS strain. inhibition, % at 7.5 µM. BacTiter-Glo, 6 h. 1.3% of 300,000 active;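 active = mean replicate score, as percent of positive control median, at least 50; inconclusive = mean below 50 but one replicate at or above 50; inactive = mean and every replicate below 50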;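 note: strain carries kanamycin resistance gene driven by streptokinase promoter and grows in 40 µg/ml kanamycin; loss of luminescence reflects streptokinase promoter inhibition or plain growth inhibition; 0% = median of DMSO wells and 100% = positive control at its reference dose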
# Autophagy mod – modulators of autophagy; AID 463193; 0.98% of 190,000 active; calls only at 10 µM (by protocol); MEF GFP-LC3 puncta imaging; test concentration mostly 10 µM;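 active = percentage of spot-positive cells more than 3 SD above its plate mean, without a fluorescence outlier flag or 80% toxicity; inconclusive = no clear call, values can overlap the other calls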;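 note: spot-positive cell cutoff set from DMSO-treated cells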
# Cl transport mod – KCC2 (human) Cl- transport modulation; Q9H2X9; B-score of Tl+ flux slope (higher = more flux/activation; lower = inhibition) at 10 µM; 2.2% of 190,000 active; KCC2 cells, thallium flux FluoZin-2 fluorescence;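 active = thallium flux slope and its plate-corrected score both differing from the plate sample mean at a set confidence after two filtering rounds, in either direction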;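 note: slope of fluorescence scaled to starting intensity during 10 to 20 s after thallium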
# WT yeast gro inh – growth inhibition of WT yeast, mitochondrial fusion screen; mitochondrial fusion phenotypic screen, WT strain; inhibition, % at 10 µM; 2.1% of 190,000 active; AID 1362; in the data active = inhibition above about 58%; tested in S. cerevisiae
# Insulin prom up – MIN6 insulin promoter up-regulation; MIN6 insulin promoter-GFP reporter, high-content imaging; stronger effect = higher value; z-score at 5 µM; 0.3% of 190,000 active;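 active = z-score above 3 at 5 µM with at least 500 cells counted in the well; inconclusive = wells under 500 cells, flagged as cytotoxic or low count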
# Rad51 HR inh – blocks human Rad51 in homologous recombination | inhibition, % at 10 µM | Q06609 | hRad51 DNA strand exchange, fluorescence dequenching | 0.085% of 200,000 active;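 active = inhibition above 40% at the single screening dose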;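 note: 0% = DMSO control wells and 100% = blanks with heterologous ssDNA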
# Target sequence (Q06609 whole entry, looked up): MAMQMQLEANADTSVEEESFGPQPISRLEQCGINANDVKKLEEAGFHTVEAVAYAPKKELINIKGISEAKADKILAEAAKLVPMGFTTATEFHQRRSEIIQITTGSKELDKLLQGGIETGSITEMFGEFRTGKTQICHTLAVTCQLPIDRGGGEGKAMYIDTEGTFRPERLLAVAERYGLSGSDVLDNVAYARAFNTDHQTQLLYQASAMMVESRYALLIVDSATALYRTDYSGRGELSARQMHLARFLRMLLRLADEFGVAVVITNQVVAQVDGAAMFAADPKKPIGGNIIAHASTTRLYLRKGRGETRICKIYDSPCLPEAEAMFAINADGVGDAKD
#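 Assay system: Human Rad51 nucleoprotein filaments preassembled on unlabelled ssDNA | Reagent: Donor/quencher-labelled 47-bp dsDNA substrate | Doses: One concentration, 10 µM final | Times: 37 °C 15-min filament assembly, 30-min compound preincubation, 15-min exchange | Technique: Fluorescein emission 520 nm, excitation 485 nm | Benchmarks: Plate control and blank wells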
# KCC2 sec1 – confirmation of human KCC2 transport modulators; 15% of 3,700 active; AID 1713; HEK293-KCC2, thallium flux, FluoZin2 fluorescence; stronger effect = higher value; shares compounds with Cl transport mod; normalised thallium flux (F/F0 slope) at 10 µM;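 active = thallium flux slope above the same plate's solvent-only control mean plus 3 SD; inconclusive = the two replicate wells disagree; inactive = no significant difference from solvent-only control wells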
# KCC2 bumet counter – thallium flux despite bumetanide block in KCC2 cells, secondary assay 3 | shares compounds with Cl transport mod | HEK293-KCC2 + bumetanide/ouabain, thallium flux FluoZin2; stronger effect = higher value | normalized thallium flux at 10 µM | 49% of 3,700 active | AID 1714;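 active = thallium entry rate above the same plate's blocked-transporter control wells by more than 3 SD; inconclusive = the two repeat wells disagree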;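 note: raw slope of fluorescence over initial fluorescence between 10 and 20 s after thallium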
# KCC2 sec2 – confirmation of human KCC2 transport modulators; shares compounds with Cl transport mod; HEK293-KCC2, thallium flux FluoZin2 fluorescence; actives lie on both sides; F/F0 rise rate, 10–20 s post-thallium; 23% of 3,700 active; AID 1715; normalized thallium flux at 10 µM;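 active = thallium flux slope more than 3 SD above or below the plate's solvent-only control mean, mostly below; inconclusive = the two repeat wells disagreed; inactive = no significant shift from solvent-only controls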;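 note: raw slope with 0.1% DMSO as baseline and bumetanide as block control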
# HEK293 Tl flux – acts in parental HEK cells, KCC2 counter-screen. shares compounds with Cl transport mod. HEK293 parental cells, thallium flux FluoZin2, ouabain; baseline-ratio fluorescence slope, 10–20 s after thallium. thallium flux rate (normalised fluorescence) at 10 µM. 46% of 3,700 active;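 active = thallium flux rate significantly above the same plate's solvent-only control wells, beyond their mean plus 3 SD; inconclusive = the two replicate wells gave conflicting results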
# KCC2 ouabain – confirmation of human KCC2 modulators with ouabain; shares compounds with Cl transport mod; HEK293-KCC2, thallium flux FluoZin2 fluorescence; bidirectional: low = inhibitor, high = activator; raw Tl+ flux slope (below DMSO = inhibition, above = activation) at 10 µM; 48% of 3,700 active;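 active = thallium flux slope beyond 3 SD from same-plate DMSO control mean in most replicates, usually higher, sometimes lower; inconclusive = repeat tests gave conflicting results; inactive = no significant difference from controls in most replicates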;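 note: slope of initial-normalized fluorescence between seconds 10 and 20 after thallium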
# HEK counter2 – acts in parental HEK cells, second KCC2 counter-screen; HEK293 parental, thallium flux FluoZin-2 fluorescence slope; 33% of 3,700 active; shares compounds with Cl transport mod; thallium flux slope at 10 µM;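 active = thallium flux slope above the same plate's solvent-control mean plus 3 SD in both duplicate wells; inconclusive = duplicate wells that disagreed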;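 note: run without ouabain in cells lacking the KCC2 cotransporter; slope of fluorescence scaled to its starting value between 10 and 20 s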
# Starred values were filed as active, the others as inactive; i = inactive; ? = inconclusive; . = no result shown. Rows were chosen to be rich in hits. Some 4.2% of all compounds tested hit in one or more screens of this group.
SMILES,SKKanGAS inh,Autophagy mod,Cl transport mod,WT yeast gro inh,Insulin prom up,Rad51 HR inh,KCC2 sec1,KCC2 bumet counter,KCC2 sec2,HEK293 Tl flux,KCC2 ouabain,HEK counter2
COc1ccc(-n2c(=O)[nH]c3ccccc3c2=O)c(OC)c1,1,i,0.16,-11,0.01,-5,.,.,.,.,.,.
O=C1C2CCCN2C(c2cccnc2)N1c1nccs1 (stereo unspecified),-3,i,3.2*,-10,-0.13,.,0.016,?,0.028,0.0075,0.016,0.0099
CCCCCCC(=O)c1c(O)n(-c2ccccc2OC)c(=O)[nH]c1=O,-2,i,-0.18,-11,0.56,1,.,.,.,.,.,.
S=C1Nc2ccccc2Sc2ccccc21,23,i,48*,15,-0.06,-53,0.019*,0.075*,0.03,0.054*,0.053*,0.013*
CCCC(=O)OCC[N+](C)(C)C,-1,i,4.9*,-7,.,-1,?,0.008,0.029,0.0072,0.022,0.0098
COc1ccc(OC)c(N2Cc3ccccc3C2=N)c1,1,i,0.39,1,-0.03,16,.,.,.,.,.,.
NC(=O)c1ccc(N=Nc2c(O)[nH]c(=O)[nH]c2=O)cc1,0,i,0.44,-14,-0.03,-60,.,.,.,.,.,.
CC(C)CC12CN3CCN(CC(C3)C1O)C2 (stereo unspecified),-11,i,0.18,-15,-0.55,4,.,.,.,.,.,.
CC(=NCCN(C)C)c1c(O)n(Cc2ccccc2)c(=O)[nH]c1=O,1,.,0.76,.,-1.4,11,.,.,.,.,.,.
CNc1cc(Cl)c2nonc2c1[N+](=O)[O-],35,i,-4.6*,54,-0.63,-2,0.0073,0.007*,?,0.007,0.017,0.01
COc1cc(C(=S)N2CCOCC2)cc(OC)c1OC(=O)Cc1ccccc1,-1,i,-5.4*,-1,0.33,-5,?,0.006*,0.021*,0.0076,0.013,0.0097
CNc1ccc2oc(C[C@H]3O[C@@]4(CC[C@H]3C)O[C@H]([C@H](C)C(=O)c3ccc[nH]3)[C@H](C)C[C@H]4C)nc2c1C(=O)O,107*,.,7.4*,.,1.6,-6,0.0066,0.0092*,0.035,?,?,0.011
COc1cccc(-n2c(-c3ccoc3)nc3ccccc3c2=O)c1,-6,i,.,-11,-0.39,-4,0.0066,0.0041,0.031,0.0072,0.018,0.0098
COc1ccc(-n2c(=O)[nH]c3ccccc3c2=O)cc1,-3,i,0.9,18,0.33,5,0.0096,0.0063,0.031,0.0084,0.019,0.01
CC(C)c1oc(=O)cc2c1[C@@H](O)[C@H]1OC(=O)[C@@]3(C)C[C@@H](O)[C@@H](O)[C@@]2(C)C13 (stereo partly specified),2,i,5.5*,-6,-1.6,0,0.0096,0.0068,0.029,?,0.021,0.01
Cc1nc2cc(C(F)(F)F)ccc2n1C1CCN(Cc2nnnn2Cc2cccs2)CC1,-2,i,-1.3,4,-0.91,-4,.,.,.,.,.,.
COc1ccc(-c2nn(CCC#N)cc2C(=O)Nc2ccc(C(C)=O)cc2)cc1[N+](=O)[O-],0,.,.,.,.,.,.,.,.,.,.,.
Cc1nc2cc(C(F)(F)F)ccc2n1C1CCN(Cc2nnnn2Cc2ccc3c(c2)OCO3)CC1,10,i,-4.7*,15,2.6,5,0.0049,0.0052,?,0.0072,?,0.011
CCN(CC)CCCN=Cc1c(O)n(CCc2ccc(OC)c(OC)c2)c(=O)[nH]c1=O,-6,i,-6.2*,-14,0.51,2,0.01,0.0067,0.033,?,0.024,?
O=C1C2CCCN2C(c2cccnc2)N1c1ccc(Cl)cc1 (stereo unspecified),11,i,0.18,-2,0.47,-4,.,.,.,.,.,.
COc1ccc(-n2c(O)c(C=NCCN(C)C)c(=O)[nH]c2=O)cc1,6,.,1,.,0.6,.,.,.,.,.,.,.
NNC(=O)c1ccc(Cl)cc1,-4,i,4.3*,8,-0.18,0,0.0086,0.0047,0.031,0.0069,0.02,0.01
CC(C)n1c(O)c(C=NCc2cccnc2)c(=O)[nH]c1=S,4,.,-0.79,.,-0.46,9,.,.,.,.,.,.
Cc1ccccc1-n1c(-c2ccc([N+](=O)[O-])cc2)nc2ccccc2c1=O,8,i,-0.68,3,-0.24,.,.,.,.,.,.,.
O=c1[nH]c(O)c(N=Nc2cc([N+](=O)[O-])ccc2O)c(=O)[nH]1,-5,i,.,40,-0.4,9,0.0072,?,0.032,0.008,0.019,0.012
Cc1cc([N+](=O)[O-])c(Cl)cc1NC(=O)C(C)C,1,i,0.73,-6,0.23,0,.,.,.,.,.,.
CCN(CC)c1ccc(N=Cc2c(O)n(CCc3ccc(OC)c(OC)c3)c(=O)[nH]c2=O)cc1,36,i,-0.35,34,1.2,-22,.,.,.,.,.,.

# Assay outcomes as filed in PubChem BioAssay.
